Among the data in PubChem BioAssay AID588825 (Broad Institute, 2011) are activity change, negative = inhibition and AC50 values, retold here.

Activity calls are given as the source filed them.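 Rule for the calls: active = signal drop whose fitted AC50 is at most twice the top valid dose for that sample; inconclusive = flat fit with a moderate drop, or a poor fit; inactive = the rest.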

Test system in one assay: not listed separately
The experiment in a line: SR-BI-independent HDL uptake inhibition, parental line – CHO ldlA7 parental cells, fluorescence, dry powder, counter-screen for SR-BI HDL uptake inhibitor project, dose response (AID 588825). To be noted: CHO ldlA7 parental cells, DiI-HDL uptake fluorescence, 3 h; at 30 µM (top of the series). The procedure, abridged:
(§1)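 Assay system: parental CHO ldlA7 cells lacking LDL receptor, no mSR-BI overexpression; Probe or stimulus: DiI-labelled HDL at 10 µg/mL final; Times: 3 h exposure at 37 °C; Detection: bottom-read fluorescence after two PBS washes, excitation 550 nm, emission 595 nm.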
In general terms: Counterscreens check selectivity or assay interference.
Turning to `C[C@@H]1CN([C@@H](C)CO)C(=O)Cc2cc(NC(=O)Nc3ccc(C(F)(F)F)cc3)ccc2O[C@@H]1CN(C)S(=O)(=O)c1ccc(Cl)cc1`, the activity change, negative = inhibition was 19.1% (inactive).

Still in this assay, the particulars now being: CHO ldlA7 parental cells, DiI-HDL uptake fluorescence, 3 h; at 35 µM (top of the series).
Regarding `CCC(=O)N1CCc2cc(-c3csc(NC(=O)c4ccc(F)c(OC)c4)n3)ccc21`, the activity change, negative = inhibition is 7.73% (inactive).

As for `C[C@H](C(=O)NC1CCCC1)N(C(=O)Cn1nnc(-c2ccc3c(c2)OCO3)n1)C1CCCCC1`, the activity change, negative = inhibition is 0.283% (inactive). In the case of `CC1CCC/C=C/C2CC(O)CC2C(O)/C=C\C(=O)O1` (configuration not stated), the activity change, negative = inhibition is -6.83% (inactive). On the same count and under the same terms, the same measure for `COc1ccc(-c2cc(CC(=O)N(C3CCCCC3)C(C)C(=O)NC3CCCC3)no2)cc1OC` (configuration not stated): 3.44% (inactive); for `COc1cc(OC)cc(C(=O)Nc2nc(-c3ccc4c(c3)CCN4C(=O)OC(C)(C)C)cs2)c1`: 1.78% (inactive). Take `CC(=O)N1CCc2cc(-c3nc(NC(=O)c4cccc(OC(F)(F)F)c4)sc3C)ccc21`: the activity change, negative = inhibition was 0.208% (inactive).

As to `CCC(=O)N1CCc2cc(-c3csc(NC(=O)c4cccc(OC)c4)n3)ccc21`, the activity change, negative = inhibition was 14.2% (inactive). For the compound `COc1cc(OC)cc(C(=O)Nc2nc(-c3ccc4c(c3)CCN4C(=O)CN(C)C)cs2)c1`, the activity change, negative = inhibition is 3.12% (inactive). Still for that read-out and setting: under `Cc1ccc2oc(-c3cccc(NC(=O)c4cc(-n5cnnc5)ccc4Cl)c3)nc2c1` stands -1.07% (inactive); under `CCNC(=O)N1CCc2cc(-c3csc(NC(=O)c4cc(OC)cc(OC)c4)n3)ccc21`, -0.713% (inactive); under `COc1c(NC(=O)C(=O)c2ccc(OCCN3CCOCC3)c3ccccc23)cc(C(C)(C)C)cc1NS(C)(=O)=O`, 8% (inactive). For `C[C@@H]1CN([C@H](C)CO)C(=O)c2cc(NC(=O)Cc3cn(C)c4ccccc34)ccc2O[C@H]1CN(C)S(=O)(=O)c1ccc(Cl)cc1`, the activity change, negative = inhibition was 5.56% (inactive).

Take `CC(C)(Sc1cc(C(C)(C)C)c(O)c(C(C)(C)C)c1)Sc1cc(C(C)(C)C)c(O)c(C(C)(C)C)c1`: the activity change, negative = inhibition was -1.71% (inactive). `COCC(=O)N1CCc2cc(-c3csc(NC(=O)c4cc(OC)cc(OC)c4)n3)ccc21`: the activity change, negative = inhibition is 1.62% (inactive). On the same count and under the same terms, under `CCC(=O)N1CC(C)(C)c2cc(-c3csc(NC(=O)c4cc(OC)cc(OC)c4)n3)ccc21` stands -2.41% (inactive).

Another assay deals with CHO ldlA7 parental cells, DiI-HDL uptake fluorescence, 3 h. Described as above.
Settings: not given
The procedure, abridged:
as §1
Take `CCCCCCC1CCC/C1=N\NC(N)=S` (configuration not stated): the AC50 is > 70 µM (inactive).

By AC50 is commonly meant the midpoint of the concentration-response curve, whichever way the signal moves.
